DENV2 CPE rescue: DENV2-induced cell death inhibition; DENV2-infected cells, cytopathic effect rescue, plate reader; CPE inhibition, % at 9.99 µM; hit rate 1.7% among 350,000; in the data active means CPE inhibition above about 20%, passing the limit was not always enough; inconclusive means no clear call, values can overlap the other calls; tested in BHK-21 cells
Cneo AK release: causes C. neoformans cell lysis; hit rate 0.2% among 360,000; lysis activity, % at 15 µM; AID 651654; adenylate kinase release luminescence, 4 h; normalised: neutral wells 0, clomiphene wells 100;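 active means mean lysis activity across replicates of at least 80%, whatever share of replicates individually reach that level; inactive means mean lysis activity below 80%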
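Test system: log-phase Cryptococcus neoformans yeast cells; Quantity: yeast cell density of 5 × 10^6 cells/mL; Buffer or medium: YPD; Doses: single compound concentration per well; Timing: 4 h at 37 °C static, read 1 h later; Measured by: AK luminescence; Read-out basis: lysis from increased AK signal; Control set: Clomiphene as positive control.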
Statin myotox sup: suppressors of simvastatin-induced myotoxicity in C2C12 myotubes; AID 602340; ATP luminescence, 48 h; scaled: DMSO 0, geranylgeraniol control 100; rescue of ATP level, % at 7.49 µM; hit rate 0.78% among 330,000;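 active means mean ATP rescue above about 67%, or every replicate alone reaching that limit, limit read from the data, passing the limit was not always enough; inconclusive means no clear call, values can overlap the other calls; inactive means mean under the limit and some replicate under it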;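 further: myotubes were challenged with 10 µM simvastatin during compound exposure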
XiGFP reactiv: X-chromosome reactivation activator; XiGFP mouse fibroblasts, % GFP-positive cells imaging, 3 d; cells co-treated with 5-aza-dC sensitizer; scaled so ellipticine positive control = 100%; hit rate 0.055% among 360,000; AID 743238; activation, % at 7.58 µM;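 active means mean normalized replicate activation at least 10% and every replicate at or above 10%; inconclusive means only one of the two criteria met; inactive means mean below 10% and not all replicates reach 10%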
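Material: XiGFP fibroblasts, SV40-immortalized; Buffer or medium: DMEM containing 5-aza-dC; Compound dosing: single point; Times: 3 days compound exposure.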
Hits are given with their value. Compounds with a hit are over-represented: about 2.1% of the library has one in this group of screens.

How did C[C@H]1CN([C@@H](C)CO)C(=O)Cc2cc(NC(=O)CCCCCC(=O)Nc3ccccc3N)ccc2O[C@@H]1CN(C)Cc1ccc(-c2ccccc2)cc1 do in these assays?
DENV2 CPE rescue: inactive; Cneo AK release: inactive; Statin myotox sup: 133; XiGFP reactiv: inactive

Results for COCC(=O)Nc1ccc2c(c1)C(=O)N(C)C[C@H](OC)[C@@H](C)CN(C(=O)c1ccccc1)[C@@H](C)CO2 ?
DENV2 CPE rescue: inactive; Cneo AK release: 95.1; Statin myotox sup: inactive; XiGFP reactiv: inactive

How did COc1ccc(CN(C)C[C@H]2Oc3c(NC(=O)Nc4c(C)noc4C)cccc3C(=O)N([C@H](C)CO)C[C@H]2C)cc1 do in these assays?
DENV2 CPE rescue: inactive; Cneo AK release: inactive; Statin myotox sup: inactive; XiGFP reactiv: inactive

How did CCCNC(=O)N1CCC2(CC1)CN(S(C)(=O)=O)[C@@H](CO)c1c2c2ccc(OC)cc2n1C do in these assays?
DENV2 CPE rescue: inactive; XiGFP reactiv: inactive

How did C[C@@H]1CN([C@H](C)CO)C(=O)c2cc(C3=CCCCC3)cnc2O[C@H]1CN(C)C(=O)Cc1cccnc1 do in these assays?
DENV2 CPE rescue: inactive; Cneo AK release: 103.7; Statin myotox sup: inactive; XiGFP reactiv: inactive

How did COc1cc(/C=C/C(=O)NC(=O)c2ccccc2O)ccc1OC(C)=O do in these assays?
DENV2 CPE rescue: 73.3; Cneo AK release: inactive; Statin myotox sup: inactive

Results for COCC(=O)N(C)C[C@H]1Oc2ncc(-c3ccccc3F)cc2C(=O)N([C@H](C)CO)C[C@H]1C ?
DENV2 CPE rescue: inactive; Cneo AK release: inactive; Statin myotox sup: inactive; XiGFP reactiv: inactive

How did C[C@@H]1CN([C@@H](C)CO)C(=O)c2cc(NC(=O)Nc3ccc(C(F)(F)F)cc3)ccc2O[C@@H]1CN(C)Cc1ccc(C(=O)Nc2ccccc2N)cc1 do in these assays?
DENV2 CPE rescue: inactive; Cneo AK release: inactive; Statin myotox sup: 72.0; XiGFP reactiv: inactive

Results for CCOc1ccc(NN=C(C(=O)OC)C(=O)OC)c([N+](=O)[O-])c1 ?
DENV2 CPE rescue: 37.0; Cneo AK release: inactive; XiGFP reactiv: inactive

What do the screens show for `COC(=O)c1ccc(N2C(=O)CC(N(C)Cc3ccccc3)C2=O)cc1` (stereo not given)?
Cneo AK release: inactive; Statin myotox sup: 87

Results for CN(C)C(=O)c1cccc(-c2ccc3c(c2)[C@@H]2[C@@H](CCN2C(=O)Cc2ccncc2)[C@@H](CO)N3)c1 ?
DENV2 CPE rescue: 104; Cneo AK release: inactive; Statin myotox sup: inactive; XiGFP reactiv: inactive

What do the screens show for `COCC(=O)N1[C@@H]2c3ccc(-c4ccccc4)c(=O)n3C[C@@H]2[C@@H](CO)[C@@H]1C(=O)Nc1ccccc1`?
DENV2 CPE rescue: inactive; Cneo AK release: inactive; Statin myotox sup: inactive; XiGFP reactiv: inactive

How did CC=Cc1ccc2n(c1=O)C[C@H]1[C@H](CO)[C@@H](C(=O)NCC(F)(F)F)[C@@H]2N1C(=O)C1CC1 (mixture of isomers) do in these assays?
DENV2 CPE rescue: 59.2; Cneo AK release: inactive; Statin myotox sup: inactive; XiGFP reactiv: inactive

How did CCCNC(=O)N[C@H]1C=C[C@H](CC(=O)NCCc2ccccc2)O[C@H]1CO do in these assays?
Statin myotox sup: inactive; XiGFP reactiv: inactive

How did CC1=C(C(=O)OCc2ccccc2)C(c2ccccc2)NC(=O)N1 (stereo not given) do in these assays?
DENV2 CPE rescue: inconclusive; Cneo AK release: 80; Statin myotox sup: inactive; XiGFP reactiv: inactive

Results for C[C@@H](NC(=O)[C@H]1[C@H](CO)[C@H]2Cn3c(ccc(-c4ccncc4)c3=O)[C@@H]1N2C)c1ccccc1 ?
DENV2 CPE rescue: inactive; Cneo AK release: inactive; Statin myotox sup: inactive; XiGFP reactiv: inactive

Results for CCCCCCCC(=O)N/N=C/c1ccc(Br)cc1 ?
Cneo AK release: inactive; Statin myotox sup: 133.5

How did COc1ccc(OC)c(S(=O)(=O)N2CCN(c3c(C)cccc3C)CC2)c1 do in these assays?
DENV2 CPE rescue: 26.9; Cneo AK release: inactive; Statin myotox sup: inactive; XiGFP reactiv: inactive

How did CC(C)OC(=O)CCCNc1ccc([N+](=O)[O-])cc1[N+](=O)[O-] do in these assays?
DENV2 CPE rescue: 52.6; Cneo AK release: inactive; Statin myotox sup: inactive; XiGFP reactiv: inactive

What do the screens show for `CCCC(=O)Nc1ccc2c(c1)C(=O)N(C)C[C@@H](OC)[C@H](C)CN(C(=O)c1ccccc1F)[C@@H](C)CO2`?
DENV2 CPE rescue: 44; Cneo AK release: inactive; Statin myotox sup: inactive; XiGFP reactiv: inactive

How did CC(C)C#Cc1ccc([C@@H]2[C@@H](CO)N3CCCCN(CC4CC4)C[C@H]23)cc1 do in these assays?
DENV2 CPE rescue: inactive; Cneo AK release: inactive; XiGFP reactiv: inactive

How did CC(=O)N1CC(=O)N2[C@H](C1)[C@H](c1ccc(-c3ccc(C)cc3)cc1)[C@@H]2CO do in these assays?
DENV2 CPE rescue: inactive; XiGFP reactiv: inactive

Results for CC(C)NC(=O)N1C[C@H]2[C@@H](c3ccccc31)[C@@H](CO)N2C(=O)c1ccccn1 ?
DENV2 CPE rescue: 114.8; Cneo AK release: inactive; Statin myotox sup: inactive; XiGFP reactiv: inactive

How did Cc1noc(C)c1NC(=O)N(C)C[C@H]1Oc2ccc(NS(=O)(=O)c3ccc(F)cc3)cc2C(=O)N([C@H](C)CO)C[C@H]1C do in these assays?
DENV2 CPE rescue: inactive; Cneo AK release: inactive; Statin myotox sup: inactive; XiGFP reactiv: inactive

What do the screens show for `CCOc1ccc(NC(=O)Cc2ccccc2)c([N+](=O)[O-])c1`?
Cneo AK release: inactive; XiGFP reactiv: inactive

Results for O=S(=O)(NC1=NCCCCC1)c1ccc(F)cc1 ?
DENV2 CPE rescue: inactive; Cneo AK release: inactive; Statin myotox sup: inactive; XiGFP reactiv: inactive

How did CNC[C@@H]1OCCCC[C@@H](C)Oc2ccc(NC(=O)c3ccccc3)cc2C(=O)N([C@H](C)CO)C[C@H]1C do in these assays?
DENV2 CPE rescue: inactive; Cneo AK release: inactive; Statin myotox sup: inactive; XiGFP reactiv: inactive

How did C[C@H](CO)N1C[C@H](C)[C@@H](CN(C)C(=O)Nc2ccc(C(F)(F)F)cc2)OCCCC[C@H](C)Oc2ccc(N(C)C)cc2C1=O do in these assays?
Statin myotox sup: inactive; XiGFP reactiv: inactive

How did C[C@H]1CN([C@@H](C)CO)C(=O)c2cc(NC(=O)CCCN(C)C)ccc2O[C@H]1CN(C)S(=O)(=O)c1cccs1 do in these assays?
DENV2 CPE rescue: inactive; Cneo AK release: inactive; Statin myotox sup: inactive; XiGFP reactiv: inactive

Results for COc1ccc2c3c([nH]c2c1)[C@H](CO)N(C(C)=O)CC31CCN(C(=O)CN2CCOCC2)CC1 ?
DENV2 CPE rescue: inconclusive; XiGFP reactiv: inactive

What do the screens show for `C[C@H](CO)N1C[C@H](C)[C@H](CN(C)C(=O)Cc2ccncc2)Oc2ncc(C#CC3(O)CCCC3)cc2C1=O`?
DENV2 CPE rescue: inactive; Cneo AK release: inactive; Statin myotox sup: inactive; XiGFP reactiv: inactive

How did CCC(C)(C)NC(=O)CN(C(=O)CNS(=O)(=O)c1ccccc1)c1ccccc1 do in these assays?
Cneo AK release: inactive; Statin myotox sup: 101

How did C[C@H]1CN([C@@H](C)CO)C(=O)c2cccc(NS(=O)(=O)c3ccc(Cl)cc3)c2O[C@@H]1CN(C)CC1CC1 do in these assays?
DENV2 CPE rescue: inactive; Cneo AK release: 89.2; Statin myotox sup: inactive

Results for N#Cc1cccc(-c2ccc3c(c2)[C@@H]2[C@@H](CCN2S(=O)(=O)c2ccccc2F)[C@H](CO)N3)c1 ?
DENV2 CPE rescue: inactive; Cneo AK release: inactive; Statin myotox sup: inactive; XiGFP reactiv: inactive

What do the screens show for `COc1cccc(-c2ccc3c(c2)[C@@H]2[C@@H](CCN2S(=O)(=O)c2cn(C)cn2)[C@@H](CO)N3)c1`?
DENV2 CPE rescue: 35.1; Cneo AK release: inactive; Statin myotox sup: inactive; XiGFP reactiv: inactive

What do the screens show for `COc1ccc(CN(C)C[C@H]2OCCCC[C@H](C)Oc3ccc(NC(=O)Cc4ccccc4)cc3C(=O)N([C@H](C)CO)C[C@H]2C)cc1`?
DENV2 CPE rescue: inactive; Cneo AK release: inactive; XiGFP reactiv: inactive

Results for COc1ccc(C=O)cc1CSc1nnc(COc2cccc3cccnc23)o1 ?
Cneo AK release: inactive; Statin myotox sup: 138.0

How did Cc1ccc(S(=O)(=O)N2C[C@H]3O[C@H](CNS(=O)(=O)c4ccccc4C)CC[C@H]32)cc1 do in these assays?
DENV2 CPE rescue: inactive

Assay outcomes (PubChem)
